Laboratory results from paper PMC8263925 (The Journal of General Physiology, 2021).
Changes are numbered by the printed parent chain.

Assays:
Hv1 WT [1] = biological target: T1, Hv1 WT (Homo sapiens, UniProt Q96D96); format: cell-based
T1 sequence (Q96D96 1-273): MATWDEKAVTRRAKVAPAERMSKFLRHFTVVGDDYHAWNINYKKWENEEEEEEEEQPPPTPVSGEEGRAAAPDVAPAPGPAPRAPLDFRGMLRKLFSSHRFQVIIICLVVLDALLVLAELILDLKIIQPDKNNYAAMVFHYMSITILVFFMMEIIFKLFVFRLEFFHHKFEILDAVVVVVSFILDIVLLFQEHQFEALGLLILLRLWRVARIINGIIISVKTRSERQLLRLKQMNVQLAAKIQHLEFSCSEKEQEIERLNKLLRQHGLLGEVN
In short: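 WT channel in inside-out oocyte patches, symmetric pH 6.0, 22 ± 1°C. Holding −40 mV, depolarization to +120 mV; relative depolarization time td/(tr + td) of 0.1, 0.2, 0.3 or 0.5. 50 µM perfused into bath, then washed out. End-pulse current normalized. Decay fitted double-exponentially (τfast, τslow, weights, c∞); recovery fitted single-exponentially. n = 7, 7, 5, 8 per RDT; SEM.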

Hv1 WT [2] = biological target: T1, Hv1 WT; assay: Inside-out patch, pulsed application of inhibitor to the closed channel; format: cell-based; conditions: for channel inhibition under pulsed conditions: 100 µM pulses
In short: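 WT channel, inside-out oocyte patches, pH 6.0. Test compound (100 µM) applied in 3 s pulses while the membrane was held closed at −40 mV, or at 0 mV or −80 mV. Current read after each pulse with a step to +120 mV. Control pulses of a reference Hv1 inhibitor given first to confirm complete washout between depolarizations.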

monomeric Hv1 = biological target: T2, monomeric Hv1 (Homo sapiens, UniProt Q96D96); assay: Inside-out patch time course of inhibition, monomeric Hv1 chimera; format: cell-based; conditions: 50 µM
T2 sequence (Q96D96 97-227 limits assumed): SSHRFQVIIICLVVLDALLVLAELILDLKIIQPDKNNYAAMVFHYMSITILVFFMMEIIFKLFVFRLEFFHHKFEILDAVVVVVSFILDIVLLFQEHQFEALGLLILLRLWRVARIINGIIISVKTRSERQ

Hv1 F150A = biological target: T3, Hv1 F150A (Homo sapiens, UniProt Q96D96, F150A); assay: Inside-out patch time course of inhibition, mutant channel; format: cell-based; conditions: 0.1 µM, SEM, n = 5
T3 sequence (Q96D96 1-273 F150A): T1 sequence (Q96D96 1-273) with F150A

Hv1 S181A = assay: Inside-out patch time course of inhibition, mutant channel; format: cell-based, human; conditions: 50 µM
In short: (§1)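 Xenopus oocytes injected with mutant-channel mRNA 1–3 d earlier, kept at 18°C in ND96. Inside-out patches at 22 ± 1°C in symmetric Mes/TEA solutions, pH 6.0. Held at −40 mV and pulsed to +120 mV at relative depolarization time 0.2 (3 s/15 s). 50 µM perfused into bath. End-pulse current leak- and rundown-corrected. Decay fitted double-exponentially (τfast, τslow, cfast, cslow); washout recovery single-exponentially (τoff).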

Hv1 R211A = assay: as above; format: cell-based, human; conditions: 50 µM
In short: as §1

Hv1 E153C = biological target: T4, Hv1 E153C (Homo sapiens, UniProt Q96D96, E153C); assay: as above; format: cell-based
T4 sequence (Q96D96 1-273 E153C): T1 sequence (Q96D96 1-273) with E153C
In short: as §1

Hv1 F156A = biological target: T5, Hv1 F156A (Homo sapiens, UniProt Q96D96, F156A); assay: as above; format: cell-based; conditions: 50 µM
T5 sequence (Q96D96 1-273 F156A): T1 sequence (Q96D96 1-273) with F156A
In short: as §1

Hv1 K157Q = biological target: T6, Hv1 K157Q (Homo sapiens, UniProt Q96D96, K157Q); assay: as above; format: cell-based; conditions: 50 µM
T6 sequence (Q96D96 1-273 K157Q): T1 sequence (Q96D96 1-273) with K157Q
In short: as §1

[3] = 50 μM, double-exponential fit, RDT 0.1-0.5

Cc1[nH]c(N)nc1CCC(=O)c1cc(F)cc(F)c1 [HIF, 3-(2-amino-5-methyl-1H-imidazol-4-yl)-1-(3,5-difluorophenyl)propan-1-one]
relative contribution of the slow component, cslow / (cfast + cslow) (Hv1 WT [1]; 50 μM, RDT = 0.2): 0.51
τfast, time constant of fast component of inhibition (Hv1 WT [1]; [3]): < 5 s
τslow, time constant of slow component of inhibition (Hv1 WT [1]; [3]): > 40 s
τslow, RDTon = 0.1/τslow, RDTon = 0.5 (Hv1 WT [1]; 50 μM, experimental): 1.15 ± 0.20
τoff, recovery from inhibition (Hv1 WT [1]; after 50 µM, RDT = 0.2): 94 ± 7 s
τoff, time constant of recovery from inhibition (Hv1 WT [1]; after 50 μM, single-exponential fit, RDT 0.1-0.5): ≥ 80 s
τ of current decay under pulsed application (Hv1 WT [2]; 100 μM for 3 s pulses, membrane at −40 mV during application, single-exponential): 46 ± 4 s
channel inhibition under pulsed conditions (Hv1 WT [2]; membrane held at 0 mV): 55 ± 3%
channel inhibition under pulsed conditions (Hv1 WT [2]; membrane held at −80 mV): 33 ± 4%
extent of inhibition compared with WT (monomeric Hv1): not reduced
ratio between the peak current and the current at the end of the depolarization step in the presence of the inhibitor (Hv1 F150A): 2.5 ± 0.5
higher inhibition vs WT (Hv1 S181A): 7%
reduction in τslow vs WT (Hv1 S181A): 26%
higher inhibition (decreased steady-state remaining current) vs WT (Hv1 R211A): 15%
reduction in τslow vs WT (Hv1 R211A): 64%
total extent of inhibition vs WT (Hv1 E153C; 50 µM): did not decrease
relative contribution of the slow component, cslow / (cfast + cslow) (Hv1 E153C; 50 μM, RDT = 0.2): 0.80
τoff, recovery from inhibition (Hv1 E153C; after 50 µM, RDT = 0.2): 294 ± 57 s
effect of mutation on inhibition (Hv1 F156A): did not result in any significant change
reduction of the extent of inhibition vs WT (Hv1 K157Q): 46%
τslow (Hv1 K157Q): > 200 s
